The text below walks through data of ChEMBL document CHEMBL1153971, “Design, synthesis, biological evaluation and molecular modelling studies of novel quinoline derivatives against Mycobacterium tuberculosis” (Bioorg Med Chem, 2009).

Broadly, the inhibition is the relative decrease from the control value, in per cent. A higher inhibition goes with a response far below the control. A word on the MIC: it is the lowest concentration that inhibits growth of the organism.

≈ marks a conversion by molar mass, not a printed value.

In data set [1] the test system is Mycobacterium tuberculosis. As to the kind of experiment: Antimycobacterial activity against Mycobacterium tuberculosis H37Rv ATCC 27294 at 6.25 ug/mL by radiometric method. It counts as functional.
The test system of data set [2] is Mycobacterium tuberculosis. The data set can be described thus: Antimycobacterial activity against Mycobacterium tuberculosis H37Rv ATCC 27294 assessed as growth inhibition at 6.25 ug/mL after 7 to 9 days by radiometric method. In kind it is functional. Particulars: read-out: GI. The gist of the method:
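Single-concentration screen against H37Rv (ATCC 27294) by the BACTEC 460 radiometric method. Compound was added once at 6.25 µg/mL on day one. […] DMSO was the vehicle.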

Data set [3] can be described thus: Cytotoxicity against human THP1 cells assessed as cell viability at 1 ug/100 mL after 72 hrs by MTT assay. It counts as cell-based. Particulars: THP-1 cells, read-out: Activity. The gist of the method:
(§1)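 Monocytic THP-1 cells were seeded at 10,000 cells/100 µL and cultured at 37 °C in 5% CO2. Compounds were added at 1 or 10 µg/100 µL, with medium plus DMSO as live control. After 24 or 72 h, MTT (stock 5 mg/mL) was added for 4 h, then isopropanol. Absorbance was read at 540 nm and reported as percent viability. Triplicates, mean of three readings.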
For orientation: Tetrazolium dyes change colour on reduction, which living cells bring about.

Data set [4] has as its system Mycobacterium tuberculosis. As to the kind of experiment: Antimycobacterial activity against Mycobacterium tuberculosis H37Rv ATCC 27294 assessed as growth index at 6.25 ug/mL after 8 days by radiometric method. It counts as functional. The gist of the method: (§2)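 M. tuberculosis H37Rv (ATCC 27294) in a BACTEC 460 radiometric culture. A single 6.25 µg/mL dose was given on day 1. Growth index was read daily from day 1 to day 9 against an untreated culture and an isoniazid-treated culture under identical conditions. Three independent readings were taken. Compounds were dissolved in DMSO.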

The subject of data set [5] is Mycobacterium tuberculosis. The data set can be described thus: Antimycobacterial activity against Mycobacterium tuberculosis H37Rv ATCC 27294 assessed as growth index at 6.25 ug/mL after 2 days by radiometric method. It counts as functional. In short, it runs like this: as §2
For data set [6], the system named is Mycobacterium tuberculosis. The data set can be described thus: Antimycobacterial activity against Mycobacterium tuberculosis H37Rv ATCC 27294 assessed as growth index at 6.25 ug/mL after 3 days by radiometric method. It counts as functional. In short, it runs like this:
as §2

The test system of data set [7] is Mycobacterium tuberculosis. As to the kind of experiment: Antimycobacterial activity against Mycobacterium tuberculosis H37Rv ATCC 27294 assessed as growth index at 6.25 ug/mL after 5 days by radiometric method. It counts as functional. In short, it runs like this:
as §2

Data set [8] in a line: Cytotoxicity against human THP1 cells assessed as cell viability at 10 ug/100 mL after 24 hrs by MTT assay. In kind it is cell-based. Particulars: THP-1 cells, read-out: Activity. In short, it runs like this: as §1
Data set [9] has as its system Mycobacterium tuberculosis. The data set can be described thus: Antimycobacterial activity against Mycobacterium tuberculosis H37Rv ATCC 27294 assessed as growth index at 6.25 ug/mL after 7 days by radiometric method. In kind it is functional. In short, it runs like this: as §2
Data set [10] deals with Mycobacterium tuberculosis. As to the kind of experiment: Antimycobacterial activity against Mycobacterium tuberculosis H37Rv ATCC 27294 assessed as growth index at 6.25 ug/mL after 4 days by radiometric method. In kind it is functional. In short, it runs like this: as §2
Data set [11] has as its system Mycobacterium tuberculosis. The data set can be described thus: Antimycobacterial activity against Mycobacterium tuberculosis H37Rv ATCC 27294 assessed as growth index at 6.25 ug/mL after 1 day by radiometric method. In kind it is functional. In short, it runs like this: as §2
Data set [12] can be described thus: Cytotoxicity against human THP1 cells assessed as cell viability at 10 ug/100 mL after 72 hrs by MTT assay. Particulars: THP-1 cells, read-out: Activity. In kind it is cell-based. In short, it runs like this:
as §1

Data set [13] deals with Mycobacterium tuberculosis. As to the kind of experiment: Antimycobacterial activity against Mycobacterium tuberculosis H37Rv ATCC 27294 assessed as growth index at 6.25 ug/mL after 6 days by radiometric method. It counts as functional. The gist of the method:
as §2

A short description of data set [14]: Cytotoxicity against human THP1 cells assessed as cell viability at 1 ug/100 mL after 24 hrs by MTT assay. Particulars: THP-1 cells, read-out: Activity. It counts as cell-based. In short, it runs like this: as §1
The test system of data set [15] is Mycobacterium tuberculosis. As to the kind of experiment: Antimycobacterial activity against Mycobacterium tuberculosis H37Rv ATCC 27294 by radiometric method. It counts as functional. The gist of the method:
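MIC against H37Rv by the BACTEC radiometric method. Five concentrations were tested: 6.25, […], 1.56, 0.78 and 0.39 µg/mL. Compounds were dissolved in DMSO.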

The subject of data set [16] is Mycobacterium tuberculosis. As to the kind of experiment: Antimycobacterial activity against Mycobacterium tuberculosis H37Rv ATCC 27294 assessed as growth index at 6.25 ug/mL after 9 days by radiometric method. In kind it is functional. The gist of the method: as §2

For `COC(=O)C(C(=O)n1cccn1)C(c1ccccc1)c1cc2cc(Br)ccc2nc1OC` (mixture of isomers), in [1], the inhibition at 6.25 µg/mL came to 22%.

In the case of `COc1nc2ccc(Br)cc2cc1C(c1ccccc1)n1nnnc1C` (centres undefined), the inhibition at 6.25 µg/mL in data set [1] turned out to be 14%.

In turn, `COc1nc2ccc(Br)cc2cc1C(NCc1ccncc1)c1ccccc1` (centres undefined) came in with an inhibition at 6.25 µg/mL in data set [1] of 17%.

`COC(=O)C(C(=O)N1CCN(c2cccc(C(F)(F)F)c2)CC1)C(c1ccccc1)c1cc2cc(Br)ccc2nc1OC` (centres undefined) gave an inhibition at 6.25 µg/mL in [1] of 8%.

In turn, `COc1nc2ccc(Br)cc2cc1C(c1ccccc1)n1ccc2ccccc21` (centres undefined) showed an inhibition at 6.25 µg/mL in data set [1] of 8%.

Compound `COC(=O)C(C(=O)N1CCCCC1)C(c1ccccc1)c1cc2cc(Br)ccc2nc1OC` (centres undefined) gave an inhibition at 6.25 µg/mL in data set [1] of 11%.

With `NNC(=O)c1ccncc1` [ISONIAZID], the inhibition of growth at 6.25 µg/mL in [2] was found to be 99.3%.

`COc1nc2ccc(Br)cc2cc1C(c1ccccc1)n1ccnc1` (racemic): the viability at 72 h, 1 ug/100 mL in data set [3] was 67%. Also, the Growth_index was found to be 35 in data set [4]; 22 in [5]; 25 in [6]; 34 in data set [7]; 35 in data set [9]; 28 in [10]. The values for the Growth_index in data set [11], in data set [13] and in [16] were 12, 33 and 56, respectively. Besides, the viability at 24 h, 10 ug/100 mL in [8] was found to be 56%. Besides, the viability at 72 h, 10 ug/100 mL in data set [12] is 67%. The viability at 24 h, 1 ug/100 mL in data set [14] worked out at 74%. The inhibition of growth at 6.25 µg/mL in [2] was found to be 94.2%. In [15], this compound showed an MIC of 6.25 µg/mL (≈ 15.9 µM). The inhibition at 6.25 µg/mL in data set [1] stood at 94.2%.

Consider `COc1nc2ccc(Br)cc2cc1C(c1ccccc1)N1CCOCC1` (centres undefined), for which 6.25 µg/mL produced 69% inhibition in data set [1].

Consider `COc1nc2ccc(Br)cc2cc1C(c1ccccc1)N1CCN(c2cccc(C(F)(F)F)c2)CC1` (centres undefined), for which the viability at 72 h, 1 ug/100 mL in data set [3] came to 100%. Also, the Growth_index in [4], in data set [5], in [6], in data set [7], in data set [9] and in data set [10] was 0 in each case. The results for the Growth_index in data set [11], in [13] and in [16] were 1, 0 and 0, respectively. The viability at 24 h, 10 ug/100 mL in data set [8] worked out at 97%. For the same compound, in data set [12], the viability at 72 h, 10 ug/100 mL turned out to be 97%. In addition, in data set [14], the viability at 24 h, 1 ug/100 mL came to 87%. Moreover, the inhibition of growth at 6.25 µg/mL in [2] was found to be 100%. This compound came in with an MIC in data set [15] of 6.25 µg/mL (≈ 11.2 µM). The compound further yielded an inhibition at 6.25 µg/mL in data set [1] of 100%.

Regarding `COc1nc2ccc(Br)cc2cc1C(Nc1ccc2oc(=O)ccc2c1)c1ccccc1` (racemic), the viability at 72 h, 1 ug/100 mL in data set [3] amounted to 100%. The Growth_index in [4] came out at 53; in [5] it was 27; in [6], 37; in [7] it was 52; in data set [9] it was 53; in [10], 45. Further, the Growth_index in [11] was 15; in data set [13], 48; in data set [16], 55. Also, in data set [8], the viability at 24 h, 10 ug/100 mL turned out to be 100%. For the same compound, in data set [12], the viability at 72 h, 10 ug/100 mL was 100%. Further, in data set [14], the viability at 24 h, 1 ug/100 mL is 100%. For the same compound, the inhibition of growth at 6.25 µg/mL in data set [2] was 92.5%. This compound displayed an MIC in data set [15] of 6.25 µg/mL (≈ 12.8 µM). In data set [1], the inhibition at 6.25 µg/mL was determined as 92.5%.

In data set [1], `COC(=O)C(C(=O)N1CCCC1)C(c1ccccc1)c1cc2cc(Br)ccc2nc1OC` (centres undefined) showed an inhibition at 6.25 µg/mL of 5%.

In turn, `COc1nc2ccc(Br)cc2cc1C(c1ccccc1)N1CCCCC1` (centres undefined) had an inhibition at 6.25 µg/mL in [1] of 53%.

In [1], `CCOC(=O)C(c1cccc2ccccc12)C(c1ccccc1)c1cc2cc(Br)ccc2nc1OC` (mixture of isomers) yielded an inhibition at 6.25 µg/mL of 0%.

Compound `CCOC(=O)C1CCCN1C(c1ccccc1)c1cc2cc(Br)ccc2nc1OC` (centres undefined) gave an inhibition at 6.25 µg/mL in [1] of 18%.

In the case of `COc1nc2ccc(Br)cc2cc1C(c1ccccc1)n1cccn1` (racemic), the viability at 72 h, 1 ug/100 mL in data set [3] was 100%. Also, the Growth_index in [4], in data set [5], in data set [6], in data set [7], in [9] and in [10] was 0 in each case. Also, the Growth_index is given as 1 in [11], 0 in [13] and 0 in [16]. Besides, the viability at 24 h, 10 ug/100 mL in [8] is 75%. Also, the viability at 72 h, 10 ug/100 mL in [12] was 98%. Besides, the viability at 24 h, 1 ug/100 mL in [14] stood at 71%. The inhibition of growth at 6.25 µg/mL in data set [2] came out at 99.5%. Besides, the MIC in [15] turned out to be 6.25 µg/mL (≈ 15.9 µM). Besides, in data set [1], testing at 6.25 µg/mL gave an inhibition of 99.5%.

In the case of `CCOC(=O)C1CCN(C(c2ccccc2)c2cc3cc(Br)ccc3nc2OC)CC1` (centres undefined), the inhibition at 6.25 µg/mL in data set [1] came out at 16%.

The compound `COC(=O)C(C(=O)N1CCOCC1)C(c1ccccc1)c1cc2cc(Br)ccc2nc1OC` (centres undefined) registered an inhibition at 6.25 µg/mL in data set [1] of 5%.

Compound `COc1nc2ccc(Br)cc2cc1C(c1ccccc1)n1cnc([N+](=O)[O-])c1` (centres undefined) came in with an inhibition at 6.25 µg/mL in data set [1] of 14%.
